Results as given in ChEMBL document CHEMBL4680173 (Eur J Med Chem, 2020).

Tests used:
SK-OV-3 [1] = experiment: Induction of apoptosis in human SK-OV-3 cells assessed as early apoptotic cells at 10 uM incubated for 24 hrs by AnnexinV-FITC and propidium iodide staining based flow cytometry analysis (reference value: 1.93%); assay type: functional
SK-OV-3 [2] = experiment: Induction of mitochondrial membrane potential loss in human SK-OV-3 cells at 10 uM measured after 24 hrs by JC-1 staining based flow cytometry analysis (reference value: 97.87%); assay type: functional
SK-OV-3 [3] = experiment: Cell cycle arrest in human SK-OV-3 cells assessed as cell accumulation at G1 phase at 5 uM incubated for 24 hrs by propidium iodide staining based flow cytometry analysis (reference value: 66.77%); assay type: functional
SK-OV-3 [4] = experiment: Induction of apoptosis in human SK-OV-3 cells assessed as increase in reactive oxygen species production at 10 uM measured after 24 hrs incubation by DCFH-DA staining based flow cytometric analysis (reference value: 2.63%); assay type: functional
SK-OV-3 [5] = experiment: Potency index, ratio of irinotecan IC50 to compound IC50 for cytotoxicity against human SK-OV-3 cells assessed as reduction in cell growth by MTT assay; assay type: functional
[6] = Toxicity in BALB/c nude mouse xenografted with human SK-OV-3 cells assessed as organ related toxicity on heart morphology at 20 mg/kg, iv once a week for 3 weeks by H and E staining-based fluorescence microscopy; assay type: organism-based; settings: in vivo, 504 h
Procedure, shortened: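 In the SK-OV-3 xenograft mice dosed iv weekly for three weeks, liver, heart, lung, kidney and spleen were collected at study end. Sections were dewaxed, stained with Harris haematoxylin then eosin-phloxine for 1 min, dehydrated, mounted, and examined by microscopy for tissue morphology.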

## CCOP(=O)(OCC)C(Nc1ccc(CCCC(=O)OC2(CC)C(=O)OCc3c2cc2n(c3=O)Cc3c-2nc2ccc(OC(=O)N4CCC(N5CCCCC5)CC4)cc2c3CC)cc1)c1ccc(F)cc1 (stereo unspecified)
SK-OV-3 [1]
  Activity: 25.47%
SK-OV-3 [2]
  Activity: 61.59%
SK-OV-3 [3]
  Activity: 66.65%
SK-OV-3 [4]
  Activity: 37.49%
SK-OV-3 [5]
  Ratio IC50: 5.4
[6]
  Activity: Non-Toxic
